# Bioassay records: PubChem BioAssay, several laboratories
# Calb FLC – C. albicans growth inhibition with fluconazole, primary screen, CaCi-2 strain, Alamar Blue fluorescence. C. albicans CaCi-2 (fluconazole-resistant clinical isolate) + fluconazole, 48 h. growth inhibition, % (concentration not given with the values). 300,000 compounds, 0.57% hits. AID 1979, 2009;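 active means growth inhibition above about 58% in most replicates, limit read from the data, passing the limit was not always enough; inconclusive means exactly half the replicates above a set limit; inactive means most replicates below a set limit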;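 further: all wells also contain fluconazole at 8 µg/ml as a sub-toxic cotreatment; 0% = median of DMSO wells and 100% = median of geldanamycin control wells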
# NALP3 yeast inh – NALP3 inflammasome inhibitors in reconstituted yeast, primary screen, luminescence, uHTS; Yeast reconstituted NLRP3/ASC/caspase-1, beta-gal luminescence, 24 h; inhibition, % at 10 µM; 330,000 compounds, 0.39% hits; AID 2825, 2010;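 active means inhibition of 50% or more; inactive means inhibition below 50%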;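 further: plate controls were induced DMSO wells for no effect and uninduced yeast grown without galactose for full effect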
# PolyA inhibitor – polyadenylation inhibitors in yeast reporter cells, primary screen, luminescence, S. cerevisiae. 300,000 compounds, 0.02% hits. AID 1875, 2009. activity score, % at 12 µM. S. cerevisiae SKY197-pL101 polyadenylation reporter, beta-gal luminescence; efflux-impaired pdr1/pdr3 knockout yeast; score 100 = 6 SD above DMSO;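 active means lowest replicate activity score at least 50, where 100 means six control SD above control mean; inconclusive means lowest score under 50 but half or more replicates reach 50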;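 further: yeast exposed to compound for 9 h at 30 °C; higher score means more reporter readthrough which indicates perturbed polyadenylation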
# T cruzi inh – inhibitors of intracellular T. cruzi growth, primary screen, luminescence, NIH3T3 host cells; 300,000 compounds, 1.4% hits; inhibition, % (no concentration beside the values); T. cruzi beta-gal in NIH3T3, 90 h;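 active means mean inhibition across valid replicates above about 55%, limit read from the data; inconclusive means mean below that limit but half or more replicates reach it; inactive means mean below it, under half of replicates reach it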;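 further: signal also drops with host cell toxicity which is not excluded here; 0% = plate median of DMSO wells and 100% = zero luminescence signal; higher percent means less beta-gal luminescence so fewer parasites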
#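 Test system: β-gal T. cruzi (Tulahuen C4) inside NIH/3T3 cells / Quantity: 5,000 cells/well / Measured by: luminescence from GalScreen with 0.05% NP40, read after 60 min / Medium: DMEM plus 2% FBS / Measure: parasite load inhibition, % / Reagent: Tulahuen C4 trypomastigotes, 5000/well / Schedule: co-culture of at least 90 h after 3 h attachment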
# NALP1 yeast inh – NALP1 inflammasome inhibitors in reconstituted yeast, colorimetric, S. cerevisiae, triplicate retest; S. cerevisiae NALP1/ASC/caspase-1 growth, X-gal OD620, 72 h; inhibition, % at 10 µM; 280,000 compounds, 0.61% hits; AID 2071, 2009; in the data active means inhibition mostly above about 24%, no sharp cut-off; inactive means mostly below about 32%
# Lmaj promast – Leishmania major promastigote growth inhibition, primary screen; AID 1063, 2008; inhibition, % at 10 µM; Leishmania major promastigotes, resazurin fluorescence viability; 200,000 compounds, 9% hits; in the data active means inhibition above about 50%;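 further: promastigotes grown with compound for 44 hours at 28 °C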
# * hit, by the source's call; ? = inconclusive; . = not tested or not shown. The entries come from a sample that favours hits as a whole.
SMILES,Calb FLC,NALP3 yeast inh,PolyA inhibitor,T cruzi inh,NALP1 yeast inh,Lmaj promast
COc1ccc(NC(=O)CCN2CCN(S(=O)(=O)c3ccc(Cl)cc3)CC2)cc1,-21,1,-20,-8,-9,93*
O=C(NCc1cccnc1)/C(=C\c1ccc(-c2ccc(Cl)c(Cl)c2)o1)S(=O)(=O)c1ccccc1,?,.,13,45,12,100*
Cc1nn(CC(=O)Nc2cccc(S(N)(=O)=O)c2)c(C)c1[N+](=O)[O-],-2,12,22,-5,24,63*
Cc1csc(C(=O)NCC(=O)NNC(=O)c2cccc(Cl)c2)c1,3,1,16,-4,14,.
Cc1ccc(SCCNS(=O)(=O)c2ccc(F)cc2)cc1,0,21,-17,-4,.,53*
Cc1ccc(C(=O)Nc2cccc(N(C)S(C)(=O)=O)c2)cc1S(=O)(=O)Nc1ccccc1,-5,3,-10,4,-2,75*
c1nc(N2CCOCC2)c2c3c(sc2n1)CCCC3,10,-15,5,-1,19,-2
Cc1cccc(C2=NC(C(F)(F)F)(C(F)(F)F)c3c(n(-c4ccc(F)cc4)c(=O)[nH]c3=O)N2)c1,-3,-8,-25,-9,8,74*
O=C(Nc1cccc(-n2cnnn2)c1)c1ccco1,-4,16,20,4,16,95*
CCOc1ccc(NCc2ccccc2OCc2cccc(F)c2)cc1,-29,35,3,55*,28,5
O=C(/C=C/c1cccc([N+](=O)[O-])c1)c1ccc([N+](=O)[O-])o1,2,.,6,56*,.,.
COc1ccc(OC)c(S(=O)(=O)NCc2csc(-c3ccccc3)n2)c1,29,27,?,-9,15,78*
Cc1ccc(C)c(SCC(=O)Nc2cccnc2Cl)c1,123*,35,-10,-7,33*,-7
COc1ccc(CNCc2cccc(Cl)c2)cc1,-9,17,3,1,35,66*
N#Cc1nc(COc2ccc(-c3ccccc3)cc2)oc1NCCCN1CCOCC1,28,30,-6,-4,8,64*
CCC(=O)Nc1ccc(-c2cc3ccccc3oc2=O)cc1,-7,23,-6,-8,-5,-3
COc1cccc(/C=C/C(=O)c2ccc(NC3=NCCCS3)cc2)c1,-6,0,2,45,-11,99*
CCOC(=O)c1c(C)n(C)c2ccc(O)c(CN(CC)CC)c12,22,-4,2,14,18,62*
CCCN(C(=O)CSc1cc(-c2ccccc2)c2ccc(OC)cc2n1)C1CCS(=O)(=O)C1 (configuration not stated),5,17,?,13,24,6
CC1(C)N(O)CC(c2cccs2)=[N+]1[O-],49,10,13,-34,20,-5
COCCNC(=O)Nc1ccc2nc(-c3cccs3)c(-c3cccs3)nc2c1,-5,-4,2,0,-16,27
CCOC(=O)CNC(c1ccccc1)c1cc(Br)ccc1NC(=O)OCC (configuration not stated),-2,7,-28,26,12,54*
C=C(C)C1CCC(C)=C1COC(=O)Nc1ccccc1 (configuration not stated),-8,8,2,0,9,96*
Cc1csc(=O)n1CCC(=O)OCC(=O)NNC(=O)c1ccc(Cl)cc1,.,24,.,.,.,.
CCCN(CC1CC1)C(=S)NC(=O)c1cc(Br)ccc1Cl,.,20,.,.,.,.
SMILES,Calb FLC,NALP3 yeast inh,PolyA inhibitor,T cruzi inh,NALP1 yeast inh,Lmaj promast
S=C(NCCc1ccccc1)NCc1cccs1,-16,4,-12,-6,12,79*
Cc1ccc(Nc2nc(CSc3nnc(-c4cccnc4)n3-c3ccccc3C)cs2)cc1,-6,17,3,12,11,97*
COc1ccc(C(=O)NCC(=O)N2CCCC(C(F)(F)F)C2)cc1OC (configuration not stated),4,19,9,-3,.,.
O=c1c2c(-c3ccc(Cl)cc3)csc2ncn1/N=C/c1cccc([N+](=O)[O-])c1O,-38,21,-24,-1,20,9
CCC(=O)Nc1cccc(C(=O)/C=C/c2cc(Br)ccc2OC)c1,9,20,-9,21,6,100*
O=C1CN(C(=O)CN2CCOCC2)C(c2ccccc2)c2cc(Br)ccc2N1 (configuration not stated),7,18,4,-1,10,0
Cc1ccc(CSCCNS(=O)(=O)c2ccc([N+](=O)[O-])cc2)cc1,7,30,-3,68*,10,.
OC(CN1CCN(c2ccccn2)CC1)Cn1c2ccccc2c2ccccc21 (configuration not stated),21,19,-1,46,2,100*
Cn1c(CN2CCCCC2)nc2cc(NC(=O)c3cccc(Br)c3)ccc21,?,6,2,28,12,98*
Cc1ccc(-c2csc(NC(=O)CSc3nc4ccccc4o3)n2)cc1,1,-3,12,5,21,81*
COCCCNCC#CCOc1ccc(OC)cc1,-17,4,13,9,14,32
Cc1ccc(CNS(=O)(=O)c2c(C(=O)N3CCCCC3)c(C)n(C)c2C)o1,-4,-5,6,-4,5,.
COc1ccc(-n2nc(C(=O)N(C)C)nc2-c2ccccc2)cc1,36,20,1,-22,25,.
O=C(CCc1c[nH]c2ccccc12)NCC1COc2ccccc2O1 (configuration not stated),-8,9,13,8,5,12
COc1cccc(N2CCN(C(=O)c3cc(C)oc3C)CC2)c1,.,-3,.,.,.,.
CCc1cccc2c1NC(=O)C21N2CCCC2C(C(=O)c2ccc3ccccc3c2)C12C(=O)Nc1ccccc12 (configuration not stated),-8,20,-21,-3,21,82*
O=c1[nH]c(=S)[nH]c(O)c1N=Nc1ccc(-c2ccccc2)cc1[N+](=O)[O-],9,.,-27,-6,0,-4
O=C(CN1CCCc2ccccc21)NCCc1ccc(F)cc1,14,1,7,-9,8,17
CCOC(=O)c1ccc(N2C(=O)c3n[nH]c(-c4ccco4)c3C2c2ccc([N+](=O)[O-])cc2)cc1 (configuration not stated),5,16,-7,36,-28,98*
CC(C)CC(/C(O)=C(\C#N)c1nc2ccccc2[nH]1)N1C(=O)c2ccccc2C1=O (configuration not stated),4,7,25,-6,9,65*
N/C(=N\c1nc2c(c(=O)[nH]1)CCCC2)Nc1ccccc1,4,8,-3,0,26,7
